Assay results reported in paper PMC8694313 (RSC Advances, 2021).
Values after ≈ are worked out from the molar mass of the structure shown.

Legend:
Staphylococcus aureus = test: In vitro antibacterial MIC determination; format: cell-based
Procedure, shortened: (§1)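 Bacteria grown on nutrient agar, subcultured to log phase in nutrient broth, then diluted in sterile saline to about 10^5–10^6 CFU mL−1. Test compounds diluted in acetone, DMSO or diethyl ether (ether preferred). Saturated disks placed on spread-plated inoculum and incubated at 37 °C for 24 h. MIC determined across different compound concentrations, with streptomycin as standard.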

Pseudomonas aeruginosa = test: In vitro antibacterial MIC determination; format: cell-based
Procedure, shortened: as §1

Rhizopus arrhizus = test: In vitro antifungal MIC, poison plate technique; format: cell-based
[1] = tested on: carrageenan-induced paw edema; test: Carrageenan induced hind paw edema assay; format: in vivo; conditions: rat, 100 mg kg^−1 p.o., mean ± SEM
Procedure, shortened: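 Rats, six per group, acclimatized one week (25 ± 2 °C, 12 h light/dark, standard pellets, water ad libitum). […] Paw volume measured by plethysmometer displacement to the lateral malleolus at 1, 3 and 6 h. Mean ± SEM.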

Escherichia coli = test: In vitro antibacterial MIC determination; format: cell-based
Procedure, shortened: as §1

RAW 264.7 cells [2] = test: MTT assay, LPS-induced inflammation in RAW 264.7; format: cell-based, murine; conditions: RAW 264.7, pre-treatment 100 μM and 200 μM, then LPS; Fig. 4
Procedure, shortened: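 Mouse RAW 264.7 macrophages kept in high-glucose DMEM with 10% heat-inactivated FBS and 1% penicillin–streptomycin at 37 °C, 5% CO2. Cells seeded at 5 × 10^5 cells per mL, pretreated 1 h with test compound (100 or 200 μM), then stimulated with […] for 24 h. Medium replaced; 0.5 mg mL−1 MTT for 3 h; formazan dissolved in DMSO; OD read at 540 nm. Percent inflammation derived by subtracting percent viability relative to control.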

RAW 264.7 cells [3] = test: Nitrite; format: cell-based, murine; conditions: RAW 264.7, 100 μM and 200 μM pre-treatment; Fig. 5
Procedure, shortened: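 RAW 264.7 cells (1 × 10^6) seeded in flasks and left to adhere overnight. Pretreated 1 h with test compound (100 or 200 μM), then 100 μM LPS for 24 h at 37 °C, 5% CO2. Supernatant mixed with an equal volume of Griess reagent (0.1% naphthylethylenediamine and 1% sulfanilamide, 1:1, in 5% phosphoric acid) for 10 min in the dark at room temperature; A540 read. Nitrite quantified from a NaNO2 standard curve (0.1–6.25 μM), expressed as μmol NO2−/mg protein. Triplicates.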

Aspergillus niger = test: In vitro antifungal MIC, poison plate technique; format: cell-based
COX-2 = biological target: T1, COX-2 (Ovis aries, UniProt P79208); test: Colorimetric COX; format: biochemical, ovine; conditions: read-out: % inhibition of COX, COX-2
T1 sequence (P79208 17-603): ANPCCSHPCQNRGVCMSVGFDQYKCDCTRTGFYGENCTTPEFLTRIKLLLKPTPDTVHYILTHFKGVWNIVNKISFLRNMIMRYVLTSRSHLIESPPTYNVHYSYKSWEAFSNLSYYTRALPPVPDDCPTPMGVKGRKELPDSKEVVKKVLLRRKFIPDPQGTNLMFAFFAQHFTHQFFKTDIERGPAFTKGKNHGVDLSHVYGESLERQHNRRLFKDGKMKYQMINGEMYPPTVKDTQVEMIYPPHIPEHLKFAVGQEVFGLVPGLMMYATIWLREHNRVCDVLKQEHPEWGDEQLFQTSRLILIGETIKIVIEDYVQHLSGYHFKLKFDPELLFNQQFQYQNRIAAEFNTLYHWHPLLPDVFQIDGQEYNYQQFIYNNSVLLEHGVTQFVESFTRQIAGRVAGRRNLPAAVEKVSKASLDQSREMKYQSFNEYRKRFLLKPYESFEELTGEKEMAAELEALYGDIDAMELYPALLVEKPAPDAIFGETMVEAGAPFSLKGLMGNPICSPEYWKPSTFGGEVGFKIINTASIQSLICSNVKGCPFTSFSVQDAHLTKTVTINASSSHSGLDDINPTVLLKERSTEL

COX-1 = biological target: T2, COX-1 (Ovis aries, UniProt P05979); test: Colorimetric COX; format: biochemical, ovine; conditions: read-out: % inhibition of COX, COX-1
T2 sequence (P05979 25-600): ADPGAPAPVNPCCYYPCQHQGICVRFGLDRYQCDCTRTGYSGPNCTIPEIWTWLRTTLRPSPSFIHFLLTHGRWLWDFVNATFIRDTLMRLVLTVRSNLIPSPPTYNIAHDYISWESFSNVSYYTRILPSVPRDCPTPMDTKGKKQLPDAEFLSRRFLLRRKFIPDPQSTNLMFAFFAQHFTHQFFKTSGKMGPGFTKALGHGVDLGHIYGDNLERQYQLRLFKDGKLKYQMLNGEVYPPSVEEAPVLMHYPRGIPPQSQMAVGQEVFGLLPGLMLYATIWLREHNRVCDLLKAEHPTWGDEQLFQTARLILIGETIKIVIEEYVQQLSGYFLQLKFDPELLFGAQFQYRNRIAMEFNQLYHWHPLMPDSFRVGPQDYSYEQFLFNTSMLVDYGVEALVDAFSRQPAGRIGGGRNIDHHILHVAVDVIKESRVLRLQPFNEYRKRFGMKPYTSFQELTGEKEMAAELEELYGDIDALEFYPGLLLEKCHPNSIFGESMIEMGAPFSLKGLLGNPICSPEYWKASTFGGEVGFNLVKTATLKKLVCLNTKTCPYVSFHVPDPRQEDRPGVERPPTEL

Aspergillus flavus = test: In vitro antifungal MIC, poison plate technique; format: cell-based
Bacillus subtillis = test: In vitro antibacterial MIC determination; format: cell-based
Procedure, shortened: as §1

Row | MIC (Staphylococcus aureus) [µg/mL] | MIC (Pseudomonas aeruginosa) [µg/mL] | MIC (Escherichia coli) [µg/mL] | inhibition at 100 µM (COX-2) [%] | inhibition at 200 µM (COX-2) [%] | inhibition at 100 µM (COX-1) [%] | inhibition at 200 µM (COX-1) [%] | MIC (Bacillus subtillis) [µg/mL] | SMILES | MIC (Rhizopus arrhizus) [µg/mL] | Paw volume ([1]; 1 h after carrageenan) [mL] | Paw volume ([1]; 3 h after carrageenan) [mL] | Paw volume ([1]; 6 h after carrageenan) [mL] | anti-inflammatory activity against LPS induced cell death / inflammation (MTT) (RAW 264.7 cells [2]) | inhibition of LPS-induced NO production (RAW 264.7 cells [3]) | MIC (Aspergillus niger) [µg/mL] | MIC (Aspergillus flavus) [µg/mL]
1 | 20.32 ± 0.06 (≈ 52.6 µM) | 30.36 ± 0.22 (≈ 78.5 µM) | 21.1 ± 0.45 (≈ 54.7 µM) | 37.7 ± 0.35 | 63.6 ± 0.32 | 43.1 ± 0.8 | 69.02 ± 0.5 | 26 ± 0.42 (≈ 67.2 µM) | O=C(NC[C@@H](O)[C@@H]1CCc2cc(F)ccc2O1)OCC(Cl)(Cl)Cl [Compound 9b, 2,2,2-Trichloroethyl ((R)-2-((S)-6-fluorochroman-2-yl)-2-hydroxyethyl)carbamate] | 19.2 ± 0.48 (≈ 49.8 µM) | 0.76 ± 0.48 | 0.88 ± 0.16 | 1.50 ± 0.25 |  |  | 24.7 ± 0.7 (≈ 63.9 µM) | 23.8 ± 0.67 (≈ 61.6 µM)
2 | 19 ± 1.08 (≈ 61.2 µM) | 28.8 ± 0.6 (≈ 92.5 µM) | 22.7 ± 0.26 (≈ 73 µM) | 24.3 ± 0.2 | 41.66 ± 0.23 | 39.6 ± 0.08 | 51.64 ± 0.32 | 26.1 ± 0.3 (≈ 83.8 µM) | CC(C)COC(=O)NC[C@@H](O)[C@@H]1CCc2cc(F)ccc2O1 [Compound 9c, Isobutyl ((R)-2-((S)-6-fluorochroman-2-yl)-2-hydroxyethyl)carbamate] | 25.6 ± 0.48 (≈ 82.1 µM) |  |  |  |  |  | 19.3 ± 0.47 (≈ 62.1 µM) | 19.8 ± 0.37 (≈ 63.6 µM)
3 | 18.1 ± 0.8 (≈ 63.8 µM) | 31.7 ± 0.88 (≈ 112 µM) | 27.2 ± 0.92 (≈ 96.1 µM) | 29.7 ± 0.75 | 38.59 ± 0.29 | 41.4 ± 0.62 | 52.16 ± 0.3 | 27.7 ± 0.44 (≈ 97.6 µM) | CCOC(=O)NC[C@@H](O)[C@@H]1CCc2cc(F)ccc2O1 [Compound 9d, Ethyl((R)-2-((S)-6-fluorochroman-2-yl)-2-hydroxyethyl)carbamate] | 31.3 ± 0.45 (≈ 110 µM) |  |  |  |  |  | 28.46 ± 0.14 (≈ 100 µM) | 25.2 ± 0.66 (≈ 89 µM)
4 | 18.6 ± 1.07 (≈ 32.1 µM) | 28.2 ± 0.8 (≈ 48.5 µM) | 26.4 ± 1.12 (≈ 45.4 µM) |  |  |  |  | 25.4 ± 0.48 (≈ 43.7 µM) | [H]/N=C(/N)N[C@H]1[C@H](O)[C@@H](O)[C@H](O[C@@H]2O[C@@H](C)[C@](O)(C=O)[C@H]2O[C@@H]2O[C@@H](CO)[C@H](O)[C@@H](O)[C@@H]2NC)[C@@H](N/C(N)=N\[H])[C@@H]1O [Streptomycin, reference compound] |  |  |  |  |  |  |  | 

Row | SMILES | MIC (Staphylococcus aureus) [µg/mL] | MIC (Pseudomonas aeruginosa) [µg/mL] | MIC (Escherichia coli) [µg/mL] | inhibition at 100 µM (COX-2) [%] | inhibition at 200 µM (COX-2) [%] | inhibition at 100 µM (COX-1) [%] | inhibition at 200 µM (COX-1) [%] | MIC (Bacillus subtillis) [µg/mL] | MIC (Rhizopus arrhizus) [µg/mL] | Paw volume ([1]; 1 h after carrageenan) [mL] | Paw volume ([1]; 3 h after carrageenan) [mL] | Paw volume ([1]; 6 h after carrageenan) [mL] | anti-inflammatory activity against LPS induced cell death / inflammation (MTT) (RAW 264.7 cells [2]) | inhibition of LPS-induced NO production (RAW 264.7 cells [3]) | MIC (Aspergillus niger) [µg/mL] | MIC (Aspergillus flavus) [µg/mL]
5 | COC(=O)NC[C@@H](O)[C@@H]1CCc2cc(F)ccc2O1 [Compound 9a, Methyl ((R)-2-((S)-6-fluorochroman-2-yl)-2-hydroxyethyl)carbamate] | 16.6 ± 0.35 (≈ 61.5 µM) | 19.5 ± 1.25 (≈ 72.3 µM) | 21.7 ± 1.06 (≈ 80.6 µM) | 18.1 ± 0.88 | 52.42 ± 0.21 | 50.66 ± 0.33 | 75.33 ± 0.14 | 20.5 ± 0.76 (≈ 76.1 µM) | 14.2 ± 0.69 (≈ 52.7 µM) | 0.72 ± 0.72 | 1.06 ± 0.52 | 1.56 ± 0.33 | strong anti-inflammatory activity | strong inhibition | 11.2 ± 1.08 (≈ 41.6 µM) | 12.7 ± 0.8 (≈ 47 µM)
